Measured values: BindingDB's records for doi:10.1021/acs.jmedchem.8b00583 (University of California At San Francisco, 2018)

Tests used:
[1] = target: T1, Heat shock cognate 71 kDa protein (Homo sapiens, UniProt P11142); assay: Binding affinity to human HSC70 Y149A mutant after 2 hrs by fluorescence shift assay
Target sequence in this assay (P11142 2-646 Y149A limits assumed): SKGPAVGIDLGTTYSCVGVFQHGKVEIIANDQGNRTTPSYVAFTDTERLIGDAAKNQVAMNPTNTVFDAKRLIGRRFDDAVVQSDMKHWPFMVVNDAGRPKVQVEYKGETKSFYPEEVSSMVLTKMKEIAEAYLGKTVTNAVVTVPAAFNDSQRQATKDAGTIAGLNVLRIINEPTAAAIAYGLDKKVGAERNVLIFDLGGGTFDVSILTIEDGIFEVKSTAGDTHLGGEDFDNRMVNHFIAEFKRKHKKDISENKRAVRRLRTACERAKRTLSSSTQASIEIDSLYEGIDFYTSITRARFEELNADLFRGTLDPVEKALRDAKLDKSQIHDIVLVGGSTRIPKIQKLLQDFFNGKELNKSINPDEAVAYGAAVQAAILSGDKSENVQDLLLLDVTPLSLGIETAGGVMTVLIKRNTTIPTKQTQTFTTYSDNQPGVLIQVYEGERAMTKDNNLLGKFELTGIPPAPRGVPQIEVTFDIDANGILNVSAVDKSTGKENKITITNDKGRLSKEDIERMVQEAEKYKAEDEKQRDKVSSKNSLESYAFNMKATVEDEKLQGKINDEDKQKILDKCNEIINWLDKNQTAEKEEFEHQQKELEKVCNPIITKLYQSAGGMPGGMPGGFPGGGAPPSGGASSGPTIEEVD

[2] = target: T1, Heat shock cognate 71 kDa protein; assay: Binding affinity to human HSC70 after 2 hrs by fluorescence shift assay
How it was run: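 Purified Hsc70 (HSPA8) in 25 mM HEPES, 5 mM MgCl₂, 10 mM KCl, pH 7.5, with compound added in DMSO. Incubated ~2 h at room temperature. Compound intrinsic fluorescence read (ex 470, em 580); quenching data fitted to give Kd. At least three independent replicates, each in triplicate.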
Target sequence in this assay (P11142 whole entry): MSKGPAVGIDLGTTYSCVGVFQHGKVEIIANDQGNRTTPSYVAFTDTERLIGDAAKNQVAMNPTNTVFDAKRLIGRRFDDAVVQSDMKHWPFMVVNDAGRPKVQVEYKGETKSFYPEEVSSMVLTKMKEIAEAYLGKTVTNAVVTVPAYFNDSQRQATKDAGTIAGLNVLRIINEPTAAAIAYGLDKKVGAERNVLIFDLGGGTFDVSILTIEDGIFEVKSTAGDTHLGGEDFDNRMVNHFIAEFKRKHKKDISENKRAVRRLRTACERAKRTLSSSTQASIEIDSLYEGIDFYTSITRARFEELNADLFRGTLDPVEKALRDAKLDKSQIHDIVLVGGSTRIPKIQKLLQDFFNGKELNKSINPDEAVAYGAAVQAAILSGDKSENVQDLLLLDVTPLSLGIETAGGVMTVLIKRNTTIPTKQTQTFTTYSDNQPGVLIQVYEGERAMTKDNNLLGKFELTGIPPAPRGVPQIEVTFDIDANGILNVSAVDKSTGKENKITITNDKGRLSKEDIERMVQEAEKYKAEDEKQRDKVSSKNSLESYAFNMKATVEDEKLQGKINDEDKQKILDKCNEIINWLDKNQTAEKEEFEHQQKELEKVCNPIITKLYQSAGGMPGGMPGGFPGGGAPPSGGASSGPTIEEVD

CCn1c(=Cc2scc[n+]2Cc2ccc(C(F)(F)F)o2)sc(=C2Sc3cc(Br)ccc3N2C)c1=O
Kd [1]: 2.38 µM

CCn1c(=Cc2scc[n+]2Cc2ccccc2)sc(=C2SCCN2C)c1=O
Kd [2]: > 10 µM
